Data taken from ChEMBL document CHEMBL1255535, “7-O-Arylmethylgalangin as a novel scaffold for anti-HCV agents” (Bioorg Med Chem Lett, 2010).

Key:
Hepatitis C virus = experiment: Antiviral activity against HCV assessed as inhibition of viral replication by luciferase assay; format: functional, organism-based, Hepacivirus hominis
How it was run: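 Huh-5-2 replicon cells (5 × 10³/well) seeded in complete DMEM with G418, 24 h at 37 °C (5% CO2), then medium refreshed with G418 and compounds added from DMSO stock; 4 days at 37 °C; luciferase activity read by Steady-Glo. EC50 = concentration inhibiting HCV RNA replication by 50%, averaged from triplicate determinations; IFN-α as positive control.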

[1] = Cytotoxicity against human Huh5-2 cells after 3 days by WST-1 assay; format: cell-based, Huh-5-2
How it was run: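 Huh-5-2 cells seeded at 5 × 10³/well in complete DMEM with G418; serial compound dilutions in DMEM without G418 added 24 h later; cells proliferated 3 days at 37 °C; cell number by WST-1. CC50 = concentration reducing cell proliferation by 50%.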

[2] = Selectivity index, ratio of CC50 for human Huh5-2 cells to EC50 for HCV; design: species or system Huh-5-2
How it was run: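 Selectivity index computed as CC50 (Huh-5-2 proliferation, WST-1, 3 days) divided by EC50 (replicon luciferase, 4 days), both from the same Huh-5-2 cell line.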

COc1ccccc1COc1cc(O)c2c(=O)c(O)c(-c3ccccc3)oc2c1
EC50 (Hepatitis C virus): 53 µM | CC50 at 72 h [1]: > 100 µM

O=c1c(O)c(-c2ccccc2)oc2cc(OCc3ccccc3Cl)cc(O)c12
EC50 (Hepatitis C virus): 30 µM | CC50 at 72 h [1]: > 100 µM

O=c1c(O)c(-c2ccccc2)oc2cc(OCc3ccccc3Br)cc(O)c12
EC50 (Hepatitis C virus): 10 µM | CC50 at 72 h [1]: > 100 µM

N#Cc1ccccc1COc1cc(O)c2c(=O)c(O)c(-c3ccccc3)oc2c1
EC50 (Hepatitis C virus): 39 µM | CC50 at 72 h [1]: 22 µM | Selectivity Index [2]: 0.6

O=c1c(O)c(-c2ccccc2)oc2cc(OCc3ccccc3[N+](=O)[O-])cc(O)c12
EC50 (Hepatitis C virus): 25 µM | CC50 at 72 h [1]: 32 µM | Selectivity Index [2]: 1.3

Cc1ccccc1COc1cc(O)c2c(=O)c(O)c(-c3ccccc3)oc2c1
EC50 (Hepatitis C virus): 7 µM | CC50 at 72 h [1]: 17 µM | Selectivity Index [2]: 2.4

O=c1c(O)c(-c2ccccc2)oc2cc(OCc3cccc(Cl)c3)cc(O)c12
EC50 (Hepatitis C virus): 22 µM | CC50 at 72 h [1]: > 100 µM

O=c1c(O)c(-c2ccccc2)oc2cc(OCc3cccc(Br)c3)cc(O)c12
EC50 (Hepatitis C virus): 37 µM | CC50 at 72 h [1]: > 100 µM

N#Cc1cccc(COc2cc(O)c3c(=O)c(O)c(-c4ccccc4)oc3c2)c1
EC50 (Hepatitis C virus): 3 µM | CC50 at 72 h [1]: 72 µM | Selectivity Index [2]: 24

O=c1c(O)c(-c2ccccc2)oc2cc(OCc3cccc([N+](=O)[O-])c3)cc(O)c12
EC50 (Hepatitis C virus): 2 µM | CC50 at 72 h [1]: 76 µM | Selectivity Index [2]: 38

Cc1cccc(COc2cc(O)c3c(=O)c(O)c(-c4ccccc4)oc3c2)c1
EC50 (Hepatitis C virus): 27 µM | CC50 at 72 h [1]: 35 µM | Selectivity Index [2]: 1.3

COc1cccc(COc2cc(O)c3c(=O)c(O)c(-c4ccccc4)oc3c2)c1
EC50 (Hepatitis C virus): 15 µM | CC50 at 72 h [1]: > 100 µM

O=c1c(O)c(-c2ccccc2)oc2cc(OCc3ccc(Cl)cc3)cc(O)c12
EC50 (Hepatitis C virus): 8 µM | CC50 at 72 h [1]: > 100 µM

O=c1c(O)c(-c2ccccc2)oc2cc(OCc3ccc(Br)cc3)cc(O)c12
EC50 (Hepatitis C virus): 6 µM | CC50 at 72 h [1]: > 100 µM

N#Cc1ccc(COc2cc(O)c3c(=O)c(O)c(-c4ccccc4)oc3c2)cc1
EC50 (Hepatitis C virus): 19 µM | CC50 at 72 h [1]: 94 µM | Selectivity Index [2]: 4.9

O=c1c(O)c(-c2ccccc2)oc2cc(OCc3ccc([N+](=O)[O-])cc3)cc(O)c12
EC50 (Hepatitis C virus): 10 µM | CC50 at 72 h [1]: 93 µM | Selectivity Index [2]: 9.3

Cc1ccc(COc2cc(O)c3c(=O)c(O)c(-c4ccccc4)oc3c2)cc1
EC50 (Hepatitis C virus): 6 µM | CC50 at 72 h [1]: 88 µM | Selectivity Index [2]: 14.7

COc1ccc(COc2cc(O)c3c(=O)c(O)c(-c4ccccc4)oc3c2)cc1
EC50 (Hepatitis C virus): 38 µM | CC50 at 72 h [1]: > 100 µM

N#Cc1ccc(-c2oc3cc(OCc4ccc(Cl)cc4)cc(O)c3c(=O)c2O)cc1
EC50 (Hepatitis C virus): 0.9 µM | CC50 at 72 h [1]: 67 µM | Selectivity Index [2]: 74.4

O=c1c(O)c(-c2ccc(C(F)(F)F)cc2)oc2cc(OCc3ccc(Cl)cc3)cc(O)c12
EC50 (Hepatitis C virus): 3 µM | CC50 at 72 h [1]: 73 µM | Selectivity Index [2]: 24.3

COc1ccc(-c2oc3cc(OCc4ccc(Cl)cc4)cc(O)c3c(=O)c2O)cc1
EC50 (Hepatitis C virus): 6 µM | CC50 at 72 h [1]: 64 µM | Selectivity Index [2]: 10.7

O=C(O)/C(O)=C/C(=O)c1cccc(NCc2ccc(Cl)cc2)c1
EC50 (Hepatitis C virus): 0.82 µM
